CHT allo act – CHT positive allosteric modulators, primary screen, cell-based, membrane potential dye, choline EC20. High affinity choline transporter 1 (Homo sapiens), Q9GZV3. CHT-expressing cells; stronger effect = higher value; LV-AA mutant CHT in HEK293 cells. B-score at 10 µM. 0.49% of 310,000 active;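 active means initial fluorescence not abnormally high and integrated response B-score, plate-corrected, over 3 SD above library mean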
Target sequence (Q9GZV3 whole entry, looked up): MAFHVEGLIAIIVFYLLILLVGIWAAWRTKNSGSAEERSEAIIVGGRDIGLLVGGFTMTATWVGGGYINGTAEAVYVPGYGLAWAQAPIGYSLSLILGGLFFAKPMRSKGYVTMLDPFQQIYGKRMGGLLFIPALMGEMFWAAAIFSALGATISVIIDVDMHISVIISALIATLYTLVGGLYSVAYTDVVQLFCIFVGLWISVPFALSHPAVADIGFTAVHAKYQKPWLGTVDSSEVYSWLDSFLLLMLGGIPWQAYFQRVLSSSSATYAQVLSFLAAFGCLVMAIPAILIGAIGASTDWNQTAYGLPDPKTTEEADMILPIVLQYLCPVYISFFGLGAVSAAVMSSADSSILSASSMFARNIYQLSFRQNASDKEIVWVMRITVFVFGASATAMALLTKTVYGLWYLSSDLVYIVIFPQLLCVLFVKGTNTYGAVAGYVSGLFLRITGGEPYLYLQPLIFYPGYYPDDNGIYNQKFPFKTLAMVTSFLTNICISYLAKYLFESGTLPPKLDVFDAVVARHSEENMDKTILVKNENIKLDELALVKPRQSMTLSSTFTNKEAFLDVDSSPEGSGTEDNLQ
HSF1 activator – HSF-1 activators, primary screen, NIH3T3-HGL cells, MG132 stress, luminescence, single point; NIH3T3-HGL HSF-1 luciferase reporter, 8 h; 100% = twice DMSO control signal; activation, % at 9 µM; 1.7% of 300,000 active; AID 504408, 2011;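 active means mean replicate activation of at least 50% with a set share of replicates each reaching 50%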;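 further: 0% = median of the neutral control wells and 100% = twice that signal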
HSF1 inhib – HSF1 inhibitors in luciferase reporter cells, primary screen, cell-based, NIH3T3, luminescence. NIH3T3-HGL HSE-luciferase, MG132-induced, luminescence 8 h; stronger effect = lower value. activity change, negative = inhibition, % at 7.5 µM (by protocol). 0.77% of 300,000 active. AID 2098, 2009;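 active means more than half of replicate wells show activity change below -50%, luminescence cut by over half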;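 further: luciferase reports HSF-1 transcriptional activity via heat shock element; 0% = median of DMSO wells and -100% = zero luminescence signal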
CHT block – inhibitors of human choline transporter CHT. High affinity choline transporter 1 (Homo sapiens), Q9GZV3. CHT-expressing cells, membrane potential dye, choline response; stronger effect = lower value. B-score at 10 µM. 0.86% of 310,000 active;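 active means B-score over 3 SD under the library average, and starting fluorescence ratio not unusually high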;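 further: choline stimulus applied at its EC90 after an EC20 pre-addition; B-score computed on integrated fluorescence ratio after choline addition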
PHOSPHO1 block – PubChem AID 1565 | Phosphoethanolamine/phosphocholine phosphatase (Homo sapiens), Q8TCT1 | recombinant PHOSPHO1, absorbance phosphatase assay | inhibition, % at 13.3 µM | 1.1% of 290,000 active; in the data active means inhibition above about 60%
Hep lipid drop – inhibitors of hepatocyte lipid droplet formation, primary screen, imaging, high-throughput imaging, BODIPY stain; 0.4% of 240,000 active; AID 1656, 2009; AML12 mouse hepatocytes, oleate lipid droplets; inhibition, % at 6.5 µM;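 active means lipid droplet intensity inhibited by at least 50%, with more than 500 cells counted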
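material = mouse AML12 hepatocyte cell line, fixed after treatment | also added = 100 µM oleic acid challenge | doses = compound at 6.5 µM only | schedule = overnight exposure | technique = Image-based BODIPY and DAPI two-channel analysis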
* hit, by the source's call; i = inactive; . = no result shown. Sampled rows, rich in hits. Any-hit rate of the full collection: about 4.9%.

SMILES | CHT allo act | HSF1 activator | HSF1 inhib | CHT block | PHOSPHO1 block | Hep lipid drop
Cn1c(/C=N/Nc2nc3ccccc3[nH]2)nc2ccccc21 | i | 20.6 | 9.7 | i | 6.6 | -14.8
Cn1c(=Nc2ccccc2)sc2ccccc21 | i | 7.2 | -0.7 | i | -4.4 | 1.8
O=C(NC(=S)NC1C2CC3CC(C2)CC1C3)c1ccccc1 (configuration not stated) | i | -66.0 | -57.7* | i | 17.6 | 0.6
Cc1ccc(-n2c(C)cc(C(=O)COC(=O)c3ccc[nH]c3=O)c2C)cc1 | i | 11.6 | 12.8 | i | -13.2 | -5.8
O=Cc1ccc(Sc2ncccn2)o1 | . | . | . | . | 35.9 | 25.2
CN(/N=C/c1ccc(Br)o1)C1=NS(=O)(=O)c2ccccc21 | i | 17.7 | 12.2 | i | -22.9 | 12.5
CCC(=O)NC(=S)NNC(=O)c1ccc(O)cc1 | i | 14.9 | 21.2 | i | 80.6* | -2.6
O=C(COc1ccc(C(=O)Nc2ccc(Cl)cc2)cc1)NCc1ccccc1 | i | 12.5 | -1.0 | i | -24.5 | -4.6
COc1ccccc1CNC(=O)c1cc(-c2ccccc2)n(Cc2cc(C)no2)n1 | i | . | . | i | . | .
O=C(NC(=S)Nc1cccnc1)c1cc2ccccc2o1 | i | 59.1* | 12.2 | i | -17.8 | 1.8
CCOC(=O)CC1C(=O)NCCN1Cc1cccs1 (configuration not stated) | i | -0.2 | -7.6 | i | 64.3* | 25.3
O=C1CN(C(=O)CNC(=O)c2ccccc2Cl)c2ccccc2N1 | i | -6.5 | 2.4 | i | -3.9 | 3.0
Cc1cc(C(=O)NC(C)C2CCCO2)c(C)o1 (configuration not stated) | i | 8.3 | -2.0 | i | 9.2 | 1.6
CCc1cc(=O)oc2cc(OCC(=O)NCCCn3ccnc3)c(Cl)cc12 | i | -5.8 | -6.4 | i | 6.7 | -14.7
Cc1ccc(N/N=C/c2c(O)cc(C)oc2=O)cc1 | i | 24.7 | 10.4 | i | 88.3* | .
N#C/C(=N\Nc1ccccc1Cl)C(=O)c1ccccc1 | i | -8.2 | -5.8 | i | 15.4 | .
C/C(=N\n1nnnc1Nc1ccccc1)c1ccc(N)cc1 | i | 116.9* | 72.2 | i | 42.0 | .
NS(=O)(=O)c1cccc(NS(=O)(=O)c2ccc(/C=C/C(=O)O)cc2)c1 | i | -2.0 | -0.5 | i | 15.0 | 16.2
CCOc1ccc(Cc2nnc(N)s2)cc1OCC | i | 7.9 | -7.1 | i | 7.1 | -1.6
COc1ccc(C(=O)NNc2ccccc2)cc1OC | i | 10.8 | -0.8 | i | 76.8* | .
c1ccc(-c2csc(Nc3ncccn3)n2)cc1 | i | 41.7 | 24.3 | i | 15.8 | -31.6
COCC(=O)N1CCCC(C(=O)c2ccc(-c3ccccc3)c(F)c2)C1 (configuration not stated) | i | 3.0 | 9.9 | i | 62.8* | 13.8
Cc1ccc(-c2noc(/C=C/c3ccccc3)n2)cc1 | i | 69.4* | 35.3 | i | 17.6 | .
CCOC(=O)c1cc(=O)n2nc(-c3ccc(C)cc3)nc2s1 | i | 9.8 | 2.7 | i | 75.3* | .
CCn1c(=O)cc(SCC(=O)N2CCN(c3ccccn3)CC2)c2ccccc21 | . | 29.6 | 7.0 | . | 0.2 | -3.7
SMILES | CHT allo act | HSF1 activator | HSF1 inhib | CHT block | PHOSPHO1 block | Hep lipid drop
CC(=O)O[C@]1(C(C)=O)CC[C@H]2[C@@H]3C=CC4=CC(=O)C=C[C@]4(C)[C@H]3CC[C@@]21C | i | 109.4* | 56.3 | i | 35.1 | -18.0
O=C(NNC(=S)Nc1ccc(F)cc1)c1ccccc1OC(F)F | i | 17.8 | 6.3 | i | 88.2* | -8.7
CCOC(=O)c1ccc(-n2c(N)c(C(=O)NCC3CCCO3)sc2=S)cc1 (configuration not stated) | i | -9.2 | -16.6 | i | 75.7* | .
Cc1c(Cl)cccc1NC(=O)CCCN1C(=O)c2cccnc2C1=O | i | 2.2 | 0.9 | i | -14.5 | 4.0
Cc1nc2ccccc2c(C)c1C(=O)c1ccccc1 | i | 1.8 | -2.3 | i | 52.7 | 2.5
Cc1ccc(-c2cn3cccc(C)c3n2)cc1 | . | 77.9* | 38.0 | . | 32.2 | -1.7
c1ccc2c(CSc3nnc(-c4ccncc4)o3)cccc2c1 | i | 59.3* | 35.4 | i | 30.6 | .
Cn1ccnc1SCC(=O)N(C1CCCCC1)C1CCCCC1 | i | -75.0 | -68.3* | i | -8.4 | 1.3
COc1ccc2c(C)c(C)c(=O)oc2c1OC | i | 23.5 | 9.6 | i | 47.1 | 7.6
COc1cccc(C(c2sc3nc(C)nn3c2O)N2CCN(C(=O)c3ccco3)CC2)c1 (configuration not stated) | i | -88.1 | -84.7* | i | 8.2 | 23.9
CCCCCC(=O)Nc1ccc(C2C(=O)c3ccccc3C2=O)cc1 | i | 6.0 | 5.4 | i | . | .
CCOC(=O)C(=CNNc1cccc(Cl)c1)C(=O)OCC | i | 26.6 | 0.8 | i | 74.5* | -3.2
CCc1nnc(NC(=O)CSc2nnc(CNc3ccc(Cl)cc3)o2)s1 | i | 6.7 | 2.2 | i | 61.5* | .
COc1ccc(Nc2c(-c3ccco3)nc3cccc(C)n23)cc1 | i | 26.6 | 14.0 | i | 30.3 | 37.9
Cc1nn(Cc2ccccc2Cl)c(Cl)c1C(=O)NCCc1ccccc1 | i | 61.1* | 40.5 | i | -20.5 | -15.5
Cc1c(OC(C)C(=O)NCc2ccccn2)ccc2c3c(c(=O)oc12)CCC3 (configuration not stated) | i | -13.1 | 1.1 | i | -11.4 | -5.6
Oc1nc(Nc2ccccc2)sc1/C=C1\C=Nc2ccccc21 | i | 101.1* | 74.2 | i | -14.9 | .
COc1ccc(NC(=O)CSc2nnc3ccc(-c4ccncc4)nn23)cc1OC | i | -80.1 | -75.0* | i | 41.7 | 4.0
COc1cc(C(=O)Nc2ccncc2)cc(OC)c1OC | i | -5.3 | -4.3 | i | -6.0 | .
CC(C)Cn1cc(C(=O)NCCCOC(C)C)c2c3ccccc3n(C)c2c1=O | i | 40.0 | 10.8 | i | 8.5 | 5.4

Bioassay records: PubChem BioAssay, several laboratories
